Experimental data as given in ChEMBL document CHEMBL2203082, “Thiorhodamines containing amide and thioamide functionality as inhibitors of the ATP-binding cassette drug transporter P-glycoprotein (ABCB1)” (Bioorg Med Chem, 2012).

Columns and labels:
[1] = Permeability from apical to basal side of MDCK2 cells expressing MDR1 at 5 uM after 1 hr by LC-MS/MS analysis; type: ADME, cell-based, Canis lupus familiaris, MDCK-II; conditions: dog, MDCK-MDR1; read-out: permeability
In short: (§1)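 MDCKII-MDR1 cells on Transwell polycarbonate filters (50,000 cells cm−2), used day 6. 5 μM compound added to donor chamber (AB or BA). Donor and receiver sampled after 1 h at 37 °C with nutation. Cell-associated fraction taken by methanol extraction of monolayer after AB flux. Quantified by LC-MS/MS. ±SD.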

[2] = Permeability from apical to basal side of MDCK2 cells expressing MDR1 assessed as fraction of mass extracted by methanol wash at 5 uM after 1 hr by LC-MS/MS analysis; type: ADME, cell-based, Canis lupus familiaris; conditions: dog, mdck-ii; in short: as §1
[3] = Permeability from apical to basal side of MDCK2 cells expressing MDR1 assessed as fraction of mass extracted by methanol wash at 5 uM after 1 hr by LC-MS/MS analysis in presence of LSN 335984; type: ADME, cell-based, Canis lupus familiaris; conditions: dog, mdck-ii; in short: as §1
P-gp (MDR1, ABCB1) [4] = target: T1, P-gp (MDR1, ABCB1) (Homo sapiens, UniProt P08183); experiment: Inhibition of MDR1 transfected in MDCK2 cells assessed as increase in calcein AM uptake at 5*10^-6 M incubated for 30 mins prior to calcein AM influx measured after 20 mins by fluorimetric analysis relative to LSN 335984; type: cell-based, MDCK-II; conditions: dog, MDCK2 cells transfected with MDR1, probe calcein AM
T1 sequence (P08183 whole entry): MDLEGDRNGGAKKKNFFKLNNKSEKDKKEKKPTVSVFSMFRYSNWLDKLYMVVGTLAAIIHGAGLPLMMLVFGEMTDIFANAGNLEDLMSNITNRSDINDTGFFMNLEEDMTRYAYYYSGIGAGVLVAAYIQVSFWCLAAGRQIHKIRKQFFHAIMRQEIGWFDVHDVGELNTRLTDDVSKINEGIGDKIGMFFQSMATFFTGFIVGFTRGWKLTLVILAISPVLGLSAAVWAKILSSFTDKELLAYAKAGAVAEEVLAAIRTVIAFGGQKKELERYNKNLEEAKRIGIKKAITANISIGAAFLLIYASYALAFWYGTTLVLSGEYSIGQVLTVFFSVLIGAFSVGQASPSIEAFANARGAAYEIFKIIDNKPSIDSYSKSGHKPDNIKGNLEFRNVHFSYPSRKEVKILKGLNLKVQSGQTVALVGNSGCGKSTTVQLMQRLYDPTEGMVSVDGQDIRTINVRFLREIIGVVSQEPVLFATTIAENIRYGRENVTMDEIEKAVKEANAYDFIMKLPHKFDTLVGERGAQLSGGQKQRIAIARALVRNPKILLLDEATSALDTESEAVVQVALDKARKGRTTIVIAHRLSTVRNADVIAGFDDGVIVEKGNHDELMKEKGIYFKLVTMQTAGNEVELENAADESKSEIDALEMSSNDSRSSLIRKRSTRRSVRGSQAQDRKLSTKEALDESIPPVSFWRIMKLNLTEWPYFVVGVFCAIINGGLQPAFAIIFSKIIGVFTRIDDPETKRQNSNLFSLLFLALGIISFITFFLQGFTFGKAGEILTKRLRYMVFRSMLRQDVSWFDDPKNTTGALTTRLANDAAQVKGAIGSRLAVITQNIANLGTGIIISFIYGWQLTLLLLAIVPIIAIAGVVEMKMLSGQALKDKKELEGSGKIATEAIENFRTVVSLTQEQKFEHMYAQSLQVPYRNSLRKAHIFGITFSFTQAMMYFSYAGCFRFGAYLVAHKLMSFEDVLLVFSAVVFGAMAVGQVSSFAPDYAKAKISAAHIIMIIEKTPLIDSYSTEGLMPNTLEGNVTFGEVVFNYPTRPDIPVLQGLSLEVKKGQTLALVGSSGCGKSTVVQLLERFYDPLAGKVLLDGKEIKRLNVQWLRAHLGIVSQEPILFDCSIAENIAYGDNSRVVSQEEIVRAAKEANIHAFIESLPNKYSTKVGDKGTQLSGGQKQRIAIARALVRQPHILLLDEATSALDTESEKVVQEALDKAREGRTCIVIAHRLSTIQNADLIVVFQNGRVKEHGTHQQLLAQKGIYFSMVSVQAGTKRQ
In short: (§2)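 MDCKII-MDR1 cells (passage 16-42) seeded 40,000 cells/well, used day 4. Washed with DPBS plus 10−2 M Hepes pH 7.4, then incubated 30 min at 37 °C with compound in this buffer with 4.3 mg mL−1 BSA. Compound solution then replaced with one also holding 0.5 μg mL−1 calcein AM, 20 min more.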

[5] = Permeability from basal to apical side of MDCK2 cells expressing MDR1 at 5 uM after 1 hr by LC-MS/MS analysis; type: ADME, cell-based, Canis lupus familiaris, MDCK-II; conditions: dog, MDCK-MDR1; read-out: permeability; in short: as §1
[6] = target: T2, ATP-dependent translocase ABCB1 (Homo sapiens, UniProt P08183); experiment: Inhibition of MDR1 transfected in MDCK2 cells assessed as increase in calcein AM uptake incubated for 30 mins prior to calcein AM influx measured after 20 mins by fluorimetric analysis; type: cell-based, MDCK-II
T2 sequence (P08183 whole entry): as above

[7] = target: P-gp (ABCB1) ATPase activity (Homo sapiens, UniProt P08183); experiment: Binding affinity to human His10-tagged P-gp expressed in BHK cells assessed as induction of ATPase activity measured as inorganic phosphate release by spectrophotometric analysis relative to control; type: cell-based; conditions: read-out: FC
Chain of P-gp (ABCB1) ATPase activity (P08183 whole entry): as above

[8] = Ratio of permeability from apical to basal side of MDCK2 cells expressing MDR1 assessed as fraction of mass extracted by methanol wash at 5 uM in presence of LSN 335984 to permeability from apical to basal side of MDCK2 cells expressing MDR1 assessed as fraction of mass extracted by methanol wash at 5 uM in absence of LSN 335984; type: ADME, cell-based, Canis lupus familiaris; conditions: dog, mdck-ii; in short: as §1
[9] = Ratio of permeability from basal to apical side of MDCK2 cells expressing MDR1 in absence of LSN 335984 to permeability from basal to apical side of MDCK2 cells expressing MDR1 in presence of LSN 335984; type: ADME, cell-based, Canis lupus familiaris; conditions: dog, mdck-ii; in short: as §1
[10] = target: T2, ATP-dependent translocase ABCB1; experiment: Inhibition of MDR1 transfected in MDCK2 cells assessed as inhibition of [3H]vinblastine efflux incubated for 30 mins prior to [3H]vinblastine addition by scintillation counting; type: cell-based, MDCK-II
In short: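 Transwell MDCKII-MDR1 monolayers on day 6, rinsed 10 min in DPBSH at 37 °C. Conditioned with compound at 1 × 10−10 to 1 × 10−5 M in BSA/DPBSH. [3H]-vinblastine added to the basolateral side. Apical buffer replaced every 10 min, and apical [3H] counted by scintillation. IC50 calculated from the curve.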

P-gp (MDR1, ABCB1) [11] = target: T1, P-gp (MDR1, ABCB1); experiment: Inhibition of MDR1 transfected in MDCK2 cells assessed as increase in calcein AM uptake at 2.5*10^-5 M incubated for 30 mins prior to calcein AM influx measured after 20 mins by fluorimetric analysis relative to LSN 335984; type: cell-based, MDCK-II; conditions: dog, MDCK2 cells transfected with MDR1, probe calcein AM; in short: as §2
[12] = n-Octanol-water partition coefficient, log P of the compound at pH 7.4 by shake flask method; type: physicochemical
[13] = target: T2, ATP-dependent translocase ABCB1; experiment: Inhibition of human His10-tagged P-gp ATPase activity expressed in BHK cells assessed as verapamil-induced inorganic phosphate release incubated for 15 mins prior to verapamil addition by spectrophotometric analysis; type: cell-based
In short: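 P-gp-His10 stably expressed in BHK cells, Ni-chelate purified and mixed 1:1 with 10 mg/ml sheep brain phosphatidylethanolamine. Pre-incubated with compound 15 min at 20 °C. […] Released inorganic phosphate measured.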

Work on `CCN(CC)C(=O)c1ccc(-c2c3ccc(=[N+](C)C)cc-3sc3cc4c(cc23)C(C)(C)CCN4C)s1.F[P-](F)(F)(F)(F)F` yielded a Papp A→B at 1 h, 5 µM [1] of no more than 0.1 ×10⁻⁶ cm/s, a permeability [2] of 10% and a permeability [3] of 33%. For the same molecule, the inhibition at 20 min, 5 µM (P-gp (MDR1, ABCB1) [4]) was 0%, the Papp B→A at 1 h, 5 µM [5] was 37 ×10⁻⁶ cm/s and the IC50 [6] was 7.1 µM. It also gave a fold induction [7] of 4.7, a Ratio [8] of 3.3 and a Ratio [9] of 14. It also gave an IC50 [10] of 8 µM, an inhibition at 20 min, 25 µM (P-gp (MDR1, ABCB1) [11]) of 64% and a logD [12] of 1.4.

Molecule `CN1CCC(C)(C)c2cc3c(-c4ccc(C(=S)N5CCCCC5)s4)c4ccc(=[N+](C)C)cc-4sc3cc21.F[P-](F)(F)(F)(F)F` has a Papp A→B at 1 h, 5 µM [1] of no more than 0.1 ×10⁻⁶ cm/s, a permeability [2] of 34% and a permeability [3] of 62%. For the same molecule, the inhibition at 20 min, 5 µM (P-gp (MDR1, ABCB1) [4]) was 0%, the IC50 [13] was 1.7 µM and the Papp B→A at 1 h, 5 µM [5] was 3.4 ×10⁻⁶ cm/s. It also gave an IC50 [6] of 9.3 µM, a fold induction [7] of less than 2 and a Ratio [8] of 1.8. It also gave a Ratio [9] of 170, an IC50 [10] of 8.9 µM and an inhibition at 20 min, 25 µM (P-gp (MDR1, ABCB1) [11]) of 64%. It also gave a logD [12] of 2.6.

For `CN1CCC(C)(C)c2cc3c(-c4ccc(C(=O)N5CCCCC5)s4)c4ccc(=[N+](C)C)cc-4sc3cc21.F[P-](F)(F)(F)(F)F`, the Papp A→B at 1 h, 5 µM [1] was no more than 0.1 ×10⁻⁶ cm/s, the permeability [2] was 8.6% and the permeability [3] was 45%. It also gave an inhibition at 20 min, 5 µM (P-gp (MDR1, ABCB1) [4]) of 0%, an IC50 [13] of 1.1 µM and a Papp B→A at 1 h, 5 µM [5] of 23 ×10⁻⁶ cm/s. It also gave an IC50 [6] of 13 µM, a fold induction [7] of less than 2 and a Ratio [8] of 5.2. It also gave a Ratio [9] of 31, an IC50 [10] of 5.6 µM and an inhibition at 20 min, 25 µM (P-gp (MDR1, ABCB1) [11]) of 64%. It also gave a logD [12] of 1.7.

`CCN(CC)C(=S)c1ccc(-c2c3ccc(=[N+](C)C)cc-3sc3cc(N(C)C)ccc23)s1.F[P-](F)(F)(F)(F)F` gave a Papp A→B at 1 h, 5 µM [1] of no more than 0.1 ×10⁻⁶ cm/s, a permeability [2] of 11% and a permeability [3] of 56%. It also gave an inhibition at 20 min, 5 µM (P-gp (MDR1, ABCB1) [4]) of 0%, a Papp B→A at 1 h, 5 µM [5] of 21 ×10⁻⁶ cm/s and an IC50 [6] of 14 µM. It also gave a fold induction [7] of 12.1, a Ratio [8] of 5.1 and a Ratio [9] of 41. It also gave an inhibition at 20 min, 25 µM (P-gp (MDR1, ABCB1) [11]) of 3% and a logD [12] of 1.2.

`CCN(CC)C(=O)c1ccc(-c2c3ccc(=[N+](C)C)cc-3sc3c4c5c(cc23)CCCN5CCC4)s1.F[P-](F)(F)(F)(F)F` showed a Papp A→B at 1 h, 5 µM [1] of no more than 0.1 ×10⁻⁶ cm/s, a permeability [2] of 5.8% and a permeability [3] of 28%. It also gave an inhibition at 20 min, 5 µM (P-gp (MDR1, ABCB1) [4]) of 0%, a Papp B→A at 1 h, 5 µM [5] of 21 ×10⁻⁶ cm/s and an IC50 [6] of 10 µM. For the same molecule, the fold induction [7] was 5.6, the Ratio [8] was 4.8 and the Ratio [9] was 12. It also gave an inhibition at 20 min, 25 µM (P-gp (MDR1, ABCB1) [11]) of 41% and a logD [12] of 1.9.

For `CCN(CC)C(=O)c1ccc(-c2c3ccc(=[N+](C)C)cc-3sc3cc(N(C)C)ccc23)s1`, the logD [12] was 1.2.

`C[N+](C)=c1ccc2c(-c3ccc(C(=O)N4CCCCC4)s3)c3cc4c5c(c3sc-2c1)CCCN5CCC4.F[P-](F)(F)(F)(F)F` gave a Papp A→B at 1 h, 5 µM [1] of no more than 0.1 ×10⁻⁶ cm/s, a permeability [2] of 6.9% and a permeability [3] of 42%. It also gave an inhibition at 20 min, 5 µM (P-gp (MDR1, ABCB1) [4]) of 0%, a Papp B→A at 1 h, 5 µM [5] of 22 ×10⁻⁶ cm/s and an IC50 [6] of 56 µM. The fold induction [7] was 4.1, the Ratio [8] was 6.1 and the Ratio [9] was 27. It also gave an inhibition at 20 min, 25 µM (P-gp (MDR1, ABCB1) [11]) of 41% and a logD [12] of 1.4.

With `C[N+](C)=c1ccc2c(-c3ccc(C(=S)N4CCCCC4)s3)c3cc4c5c(c3sc-2c1)CCCN5CCC4.F[P-](F)(F)(F)(F)F` the Papp A→B at 1 h, 5 µM [1] was no more than 0.1 ×10⁻⁶ cm/s, the permeability [2] was 31% and the permeability [3] was 64%. For the same molecule, the inhibition at 20 min, 5 µM (P-gp (MDR1, ABCB1) [4]) was 0%, the Papp B→A at 1 h, 5 µM [5] was 8.3 ×10⁻⁶ cm/s and the inhibition at 20 min, 25 µM (P-gp (MDR1, ABCB1) [11]) was 41%.

For `CCN(CC)C(=S)c1ccc(-c2c3ccc(=[N+](C)C)cc-3sc3cc4c(cc23)C(C)(C)CCN4C)s1.F[P-](F)(F)(F)(F)F`, the Papp A→B at 1 h, 5 µM [1] was no more than 0.1 ×10⁻⁶ cm/s, the permeability [2] was 52% and the permeability [3] was 64%. For the same molecule, the inhibition at 20 min, 5 µM (P-gp (MDR1, ABCB1) [4]) was 0%, the Papp B→A at 1 h, 5 µM [5] was 6.9 ×10⁻⁶ cm/s and the IC50 [6] was 8.8 µM. For the same molecule, the fold induction [7] was 4.3, the Ratio [8] was 1.2 and the Ratio [9] was 69. The IC50 [10] was 8.7 µM, the inhibition at 20 min, 25 µM (P-gp (MDR1, ABCB1) [11]) was 64% and the logD [12] was 2.7.

`CN(C)c1ccc2c(-c3ccc(C(=O)N4CCCCC4)s3)c3ccc(=[N+](C)C)cc-3sc2c1` gave a logD [12] of 1.5.

`CCN(CC)C(=S)c1ccc(-c2c3ccc(=[N+](C)C)cc-3sc3c4c5c(cc23)CCCN5CCC4)s1.F[P-](F)(F)(F)(F)F` showed a Papp A→B at 1 h, 5 µM [1] of no more than 0.1 ×10⁻⁶ cm/s, a permeability [2] of 25% and a permeability [3] of 45%. For the same molecule, the inhibition at 20 min, 5 µM (P-gp (MDR1, ABCB1) [4]) was 0%, the Papp B→A at 1 h, 5 µM [5] was 6.5 ×10⁻⁶ cm/s and the IC50 [6] was 9.6 µM. For the same molecule, the fold induction [7] was 4.6, the Ratio [8] was 1.8 and the Ratio [9] was 24. For the same molecule, the inhibition at 20 min, 25 µM (P-gp (MDR1, ABCB1) [11]) was 41% and the logD [12] was 1.7.
